{
  "source": "ChEMBL document CHEMBL5712071",
  "about": "“BET bromodomain protein inhibition is a therapeutic option for medulloblastoma” (Oncotarget, 2013)",
  "key": {"D283 Med [1]": {"system": "D283 Med", "experiment": "Anti-proliferative activity against human D283 cells assessed as reduction in cell viability incubated for 72 hrs by MTT assay", "type": "functional, cell-based", "procedure,_shortened": "(§1)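 Cells seeded in triplicate at 2 × 10^3 per well and allowed to adhere for 24h. JQ1 was given as serial dilutions in full medium, 1nM-6µM, from a 10 mM DMSO stock. Viability was read by MTT at each time point and IC50 derived from dose-response curves. Culture media were RPMI 1640/10% FCS for HD-MB3 (plus 1% NEAA), ONS-76, Daoy and UW-228, and EMEM/10% FCS for D-283 and D-341.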"}, "UW228 [2]": {"system": "UW228", "experiment": "Anti-proliferative activity against human UW228 cells assessed as reduction in cell viability incubated for 72 hrs by MTT assay", "type": "functional, cell-based", "conditions": "UW228, 72 h", "procedure,_shortened": "as §1"}, "ONS-76 [3]": {"system": "ONS-76", "experiment": "Induction of apoptosis in human ONS-76 cells assessed as increase in population of cells in G1 phase at 500 nM incubated for 72 hrs by flow cytometry", "type": "functional, cell-based"}, "HD-MB03 [4]": {"system": "HD-MB03", "experiment": "Inhibition of BRD4 female athymic (nu/nu) mouse xenografted with human HD-MB03 cells as reduction in MYC protein expression in tumor at 50 mg/kg, ip administered at 0, 12, 24 and 36 hrs over 2-day course by Western blot analysis", "type": "functional, organism-based", "procedure,_shortened": "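Same flank HD-MB3 xenografts in female nu/nu mice. Given 4 i.p. doses of JQ1 50 mg/kg (or DMSO) at 0, 12, 24 and 36h; tumours excised 4h after the last dose and snap-frozen. MYC measured by RT-PCR (mean ± S.D.) or western blot with β-actin loading control, 3 tumours per group.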"}, "D341 cell line [5]": {"system": "D341 cell line", "experiment": "Anti-proliferative activity against human D341 cells assessed as reduction in cell viability incubated for 48 hrs by MTT assay", "type": "functional, cell-based", "conditions": "D341, 48 h", "procedure,_shortened": "as §1"}, "UW228 [6]": {"system": "UW228", "experiment": "Anti-proliferative activity against human UW228 cells assessed as reduction in cell viability incubated for 48 hrs by MTT assay", "type": "functional, cell-based", "conditions": "UW228, 48 h", "procedure,_shortened": "as §1"}, "D283 Med [7]": {"system": "D283 Med", "experiment": "Anti-proliferative activity against human D283 cells assessed as reduction in cell viability incubated for 120 hrs by MTT assay", "type": "functional, cell-based", "procedure,_shortened": "as §1"}, "D283 Med [8]": {"system": "D283 Med", "experiment": "Antiproliferative activity against human D283 cells at 500 nM incubated for 72 hrs by BrdU ELISA method", "type": "functional, cell-based", "procedure,_shortened": "(§2)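 Cells seeded in triplicate at 2 × 10^3 per well with 24h adherence, then treated with 500 nM JQ1 or DMSO control for 72h. Proliferation was measured by BrdU incorporation ELISA. Experiments were run independently at least 3 times.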"}, "Daoy [9]": {"system": "Daoy", "experiment": "Induction of apoptosis in human Daoy cells assessed as increase in population of cells in G1 phase at 500 nM incubated for 72 hrs by flow cytometry", "type": "functional, cell-based", "procedure,_shortened": "(§3)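 Cells were cultured with 500 nM JQ1 or DMSO control, trypsinised and washed 3 times in PBS. DNA was stained with propidium iodide for 15 min and DNA content analysed by flow cytometry to give G1 and sub-G1 fractions.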"}, "D341 cell line [10]": {"system": "D341 cell line", "experiment": "Induction of senescence in human D341 cells assessed as increase in population of cells in G1 phase at 500 nM incubated for 72 hrs by fluorometric SA-beta-gal activity assay", "type": "functional, cell-based", "procedure,_shortened": "(§4)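 Senescence read as fluorometric SA-β-gal activity. Cells seeded 2 × 10^3 per well in triplicate and allowed 24h to adhere, then exposed to 500 nM JQ1 or DMSO control for 72h. Assayed per kit protocol. Experiments repeated at least 3 times.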"}, "Daoy [11]": {"system": "Daoy", "experiment": "Antiproliferative activity against human Daoy cells at 500 nM incubated for 72 hrs by BrdU ELISA method", "type": "functional, cell-based", "procedure,_shortened": "as §2"}, "ONS-76 [12]": {"system": "ONS-76", "experiment": "Anti-proliferative activity against human ONS-76 cells assessed as reduction in cell viability incubated for 120 hrs by MTT assay", "type": "functional, cell-based", "conditions": "ONS-76, 120 h", "procedure,_shortened": "as §1"}, "[13]": {"target": "Bromodomain-containing protein 4 (Homo sapiens) (UniProt O60885)", "conditions": "D283 Med, dose 500.0 nM, time 24.0 hrs"}, "HD-MB03 [14]": {"system": "HD-MB03", "experiment": "Anti-proliferative activity against human HD-MB03 cells expressing dominant-negative TP53 mutant assessed as reduction in cell viability at 1 to 6000 nM incubated for 72 hrs by MTT assay", "type": "functional, cell-based", "conditions": "dose 1-6000 nM", "procedure,_shortened": "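HD-MB3 was stably transfected with pMSCV-puro-p53DD and selected in 2 μg/mL puromycin. Cells were seeded in triplicate at 2 × 10^3 per well with 24h adherence, then exposed to serially diluted JQ1 in full medium for 72h. Viability was read by MTT.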"}, "D341 cell line [15]": {"system": "D341 cell line", "experiment": "Induction of apoptosis in human D341 cells assessed as increase in population of cells in sub-G1 phase at 500 nM incubated for 72 hrs by flow cytometry", "type": "functional, cell-based", "procedure,_shortened": "as §3"}, "D341 cell line [16]": {"system": "D341 cell line", "experiment": "Antiproliferative activity against human D341 cells at 500 nM incubated for 72 hrs by BrdU ELISA method", "type": "functional, cell-based", "procedure,_shortened": "as §2"}, "HD-MB03 [17]": {"system": "HD-MB03", "experiment": "Induction of apoptosis in human HD-MB03 cells assessed as increase in population of cells in G1 phase at 500 nM incubated for 72 hrs by flow cytometry", "type": "functional, cell-based", "procedure,_shortened": "as §3"}, "Daoy [18]": {"system": "Daoy", "experiment": "Induction of senescence in human Daoy cells assessed as increase in population of cells in G1 phase at 500 nM incubated for 72 hrs by fluorometric SA-beta-gal activity assay", "type": "functional, cell-based", "procedure,_shortened": "as §4"}, "UW228 [19]": {"system": "UW228", "experiment": "Anti-proliferative activity against human UW228 cells assessed as reduction in cell viability incubated for 120 hrs by MTT assay", "type": "functional, cell-based", "conditions": "UW228, 120 h", "procedure,_shortened": "as §1"}, "[20]": {"target": "Bromodomain-containing protein 4 (Homo sapiens) (UniProt O60885)", "conditions": "Daoy, dose 500.0 nM, time 72.0 hrs"}, "[21]": {"target": "Bromodomain-containing protein 4 (Homo sapiens) (UniProt O60885)", "conditions": "HD-MB03, dose 500.0 nM, time 24.0 hrs"}, "[22]": {"target": "Bromodomain-containing protein 4 (Homo sapiens) (UniProt O60885)", "conditions": "Daoy, dose 500.0 nM, time 24.0 hrs"}, "Mus musculus": {"system": "Mus musculus", "experiment": "[…] of cell proliferation in female athymic (nu/nu) mouse xenografted with human HD-MB03 cells as reduction in number of proliferating cells in tumor at 50 mg/kg, ip administered at 0, 12, 24 and 36 hrs over 2-day course by immunostaining and hematoxylin-eosin staining", "type": "functional, organism-based", "procedure,_shortened": "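HD-MB3 cells in Matrigel (2 × 10^7) injected subcutaneously into the left flank of 4-week-old female nu/nu mice. Given JQ1 50 mg/kg i.p. or DMSO vehicle at 0, 12, 24 and 36h; killed 4h after the last dose. Fixed 5 µm tumour sections underwent pH 6.0 retrieval and Ki67 (1:25) immunostaining with H&E; positive cells quantified, 3 tumours per group.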"}, "D341 cell line [23]": {"system": "D341 cell line", "experiment": "Induction of apoptosis in human D341 cells assessed as increase in population of cells in G1 phase at 500 nM incubated for 72 hrs by ELISA", "type": "functional, cell-based"}},
  "note": "Calls of active or inactive are those of the source. No cut-off for these calls is given here.",
  "data": [
    {"compound": "Cc1sc2c(c1C)C(c1ccc(Cl)cc1)=N[C@@H](CC(=O)OC(C)(C)C)c1nnc(C)n1-2", "values": [
      {"measurement": "IC50", "setting": "D283 Med [1]", "value": 477, "unit": "nM"},
      {"measurement": "IC50", "setting": "UW228 [2]", "value": "> 1000", "unit": "nM"},
      {"measurement": "Activity", "setting": "ONS-76 [3]", "value": "Active"},
      {"measurement": "inhibition", "setting": "HD-MB03 [4]", "value": "Active"},
      {"measurement": "IC50", "setting": "D341 cell line [5]", "value": 924, "unit": "nM"},
      {"measurement": "IC50", "setting": "UW228 [6]", "value": "> 1000", "unit": "nM"},
      {"measurement": "IC50", "setting": "D283 Med [7]", "value": 316, "unit": "nM"},
      {"measurement": "Activity", "setting": "D283 Med [8]", "value": "Active"},
      {"measurement": "Activity", "setting": "Daoy [9]", "value": "Active"},
      {"measurement": "Activity", "setting": "D341 cell line [10]", "value": "Active"},
      {"measurement": "Activity", "setting": "Daoy [11]", "value": "Active"},
      {"measurement": "IC50", "setting": "ONS-76 [12]", "value": 123, "unit": "nM"},
      {"measurement": "inhibition", "setting": "[13]", "value": "Active"},
      {"measurement": "Activity", "setting": "HD-MB03 [14]", "value": "inactive"},
      {"measurement": "Activity", "setting": "D341 cell line [15]", "value": "Active"},
      {"measurement": "Activity", "setting": "D341 cell line [16]", "value": "Active"},
      {"measurement": "Activity", "setting": "HD-MB03 [17]", "value": "Active"},
      {"measurement": "Activity", "setting": "Daoy [18]", "value": "Active"},
      {"measurement": "IC50", "setting": "UW228 [19]", "value": 897, "unit": "nM"},
      {"measurement": "inhibition", "setting": "[20]", "value": "Active"},
      {"measurement": "inhibition", "setting": "[21]", "value": "> 80", "unit": "%"},
      {"measurement": "inhibition", "setting": "[22]", "value": "Active"},
      {"measurement": "Activity", "setting": "Mus musculus", "value": "Active"},
      {"measurement": "Activity", "setting": "D341 cell line [23]", "value": "Active"}
    ]}
  ]
}
